Reference: article PMC5760267 (ChemMedChem, 2016)

Target: human immunoproteasome β5i (Homo sapiens, UniProt P20618+P28062)
Test: IC50 against β5i
Type: biochemical
Conditions: for SIapp: apparent selectivity index = IC50β5c / IC50β5i: β5i over β5c; for reduction of potency against β5i: relative to the P1-β-Ala parents PKS2251 and PKS2252, respectively
Outline: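 Human immunoproteasome β5i activity was read as ac-ANW-AMC hydrolysis, and constitutive β5c activity as suc-LLVY-AMC hydrolysis. IC50s were determined by a previously reported method. Apparent selectivity index = IC50β5c / IC50β5i. Data reported as mean ± SEM.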

**Q.** Cc1cc(C(=O)N[C@@H](CC(=O)NC(C)(C)C)C(=O)N[C@@H](C)CC(=O)NCc2cccc3ccccc23)no1 [PKS2249] was tested. Which “SIapp: apparent selectivity index = IC50β5c / IC50β5i” value did it give?
**A.** 465

**Q.** Which “reduction of potency against β5i” value does the source give for Cc1ccc(S(=O)(=O)N[C@H](CC(=O)N[C@@H](C)C(=O)NCc2cccc3ccccc23)CC(=O)NC(C)(C)C)cc1 [PKS2279] here?
**A.** 2.5 fold

**Q.** What about the “SIapp: apparent selectivity index = IC50β5c / IC50β5i” value of the same compound?
**A.** 2521

**Q.** How did the “reduction of potency against β5i” value turn out when C[C@H](NC(=O)C[C@H](CC(=O)NC(C)(C)C)NC(=O)CCc1ccccc1)C(=O)NCc1cccc2ccccc12 [PKS2278] was run?
**A.** 58 fold

**Q.** With Cc1ccc(S(=O)(=O)N[C@@H](CC(=O)NC(C)(C)C)C(=O)N[C@@H](C)CC(=O)NCc2cccc3ccccc23)cc1 [PKS2252] as the compound, how does the “SIapp: apparent selectivity index = IC50β5c / IC50β5i” value read?
**A.** 13600

**Q.** How did the “SIapp: apparent selectivity index = IC50β5c / IC50β5i” value turn out when C[C@@H](CC(=O)NCc1cccc2ccccc12)NC(=O)[C@H](CC(=O)NC(C)(C)C)NC(=O)CCc1ccccc1 [PKS2251] was run?
**A.** 1333
